# Pyk2 oligo antag – blocks oligomerization of human Pyk2 in cells. AID 1347419. Q293 cells, Pyk2 FERM NanoBiT luminescence; stronger effect = lower value. 99,000 tested, 0.83% active. Q14289. z-score (the deposit names both 25 µM and 10 µM);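 active = Z-score of -3 or lower, scaled per plate to the spread of control and sample wells; inactive = z-score above -3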;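 note: negative z-score means lost luminescence so less FERM oligomerization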
# Target sequence (Q14289 whole entry, looked up): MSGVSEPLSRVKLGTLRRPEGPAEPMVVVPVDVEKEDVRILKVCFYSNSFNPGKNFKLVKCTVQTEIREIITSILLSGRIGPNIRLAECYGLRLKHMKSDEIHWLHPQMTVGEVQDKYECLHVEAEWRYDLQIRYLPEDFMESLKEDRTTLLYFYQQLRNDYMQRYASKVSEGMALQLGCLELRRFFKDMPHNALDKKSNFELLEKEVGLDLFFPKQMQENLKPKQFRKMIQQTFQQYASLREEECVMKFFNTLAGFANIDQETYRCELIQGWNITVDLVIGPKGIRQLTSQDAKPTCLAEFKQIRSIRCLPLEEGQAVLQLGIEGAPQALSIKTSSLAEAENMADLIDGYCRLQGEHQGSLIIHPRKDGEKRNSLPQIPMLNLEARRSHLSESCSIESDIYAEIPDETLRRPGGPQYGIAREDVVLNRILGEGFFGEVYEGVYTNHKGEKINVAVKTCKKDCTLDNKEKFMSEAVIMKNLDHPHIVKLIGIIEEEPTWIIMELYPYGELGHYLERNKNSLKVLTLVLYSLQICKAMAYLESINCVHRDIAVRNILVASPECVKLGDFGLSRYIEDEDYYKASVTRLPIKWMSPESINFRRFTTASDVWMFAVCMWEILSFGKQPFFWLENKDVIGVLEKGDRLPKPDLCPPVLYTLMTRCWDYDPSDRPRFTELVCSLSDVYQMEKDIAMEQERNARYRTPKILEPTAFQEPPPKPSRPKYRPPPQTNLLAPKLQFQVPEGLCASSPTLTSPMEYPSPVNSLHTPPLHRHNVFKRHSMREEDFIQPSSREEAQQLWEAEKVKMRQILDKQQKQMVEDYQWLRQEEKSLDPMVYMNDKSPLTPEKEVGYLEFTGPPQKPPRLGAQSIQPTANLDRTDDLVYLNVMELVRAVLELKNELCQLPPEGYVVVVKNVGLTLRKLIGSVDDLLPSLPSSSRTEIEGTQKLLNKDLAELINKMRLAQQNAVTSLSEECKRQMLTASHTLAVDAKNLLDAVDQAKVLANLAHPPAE
# Ecoli tolC – blocks growth of E. coli BW25113 tolC mutant | OD615 | 65,000 tested, 2.2% active | growth inhibition, % at 10 µM (by protocol);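 active = growth inhibition at or above a cutoff equal to the mean over every tested compound plus 3 SD, cut at about 60% in these data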;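 note: growth measured after 20 h incubation at 37 °C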
#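 test system = E. coli BW25113 ΔtolC::kan bacteria | medium = LB with kanamycin 50 µg/mL | signal = OD at 615 nm | schedule = 37 °C, 20 h exposure | evaluation = % inhibition of E. coli growth | compound dosing = one dose of 10 µM final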
# E coli WT exp – growth inhibitors of E. coli BW25113 wild type. OD600 absorbance. AID 710. 98,000 tested, 0.15% active. growth inhibition, % at 100 µM;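 active = growth inhibition above about 50% at one test dose, limit read from the data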;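 note: growth measured after 20 h incubation at 37 °C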
# PostGolgi ctrl – growth of the yeast control strain, post-Golgi counter-screen; efflux-deficient yeast background strain, growth absorbance A615, 16 h; inhibition, % at 10 µM; 98,000 tested, 5% active; AID 738
# Cav3 T inh – human Cav3.2 channel inhibition, primary screen; O95180; Cav3.2-expressing cells, Fluo-4 calcium fluorescence FDSS; stronger effect = lower value; B-score at 10 µM; 100,000 tested, 4% active;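 active = single-dose well whose peak fluorescence ratio is a statistical outlier from its plate by either plate-standardised score or position-corrected B-score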
# PostGolgi yeast – growth inhibition of a yeast mutant, post-Golgi transport screen. post-Golgi transport phenotypic cell assay. inhibition, % at 10 µM. 98,000 tested, 0.9% active. AID 739;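 note: yeast cells grown in 1536-well plates; yeast grown about 18 h at 30C before absorbance read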
# A number is an active result; - = inactive; . = no result shown. Sampled rows, rich in hits. Any-hit rate of the full collection: about 8.7%. Cut-off read from the data, not from the text of the source, unless noted: active = inhibition above about 30%; inactive = the rest.
SMILES,Pyk2 oligo antag,Ecoli tolC,E coli WT exp,PostGolgi ctrl,Cav3 T inh,PostGolgi yeast
O=C(OCn1nnc2ccccc2c1=O)c1ccc(S(=O)(=O)N2CCOCC2)cc1,-,-,-,-,-,-
CCc1nnc(NC(=O)Cn2nc(-c3ccccc3OC)ccc2=O)s1,-,-,-,-,-,-
Cc1cc(NC(=O)CCC(=O)N(CC(=O)NCC2CCCO2)c2ccc3c(c2)OCCO3)no1 (stereo not drawn),-,.,.,.,-,.
CCn1c(/N=C/c2ccccc2NS(=O)(=O)c2ccc(C)cc2)nc2ccccc21,-,.,.,.,.,.
CN1C(=O)C2(C(C#N)=C(N)Oc3n[nH]c(-c4ccc(Cl)cc4)c32)c2ccccc21 (stereo not drawn),-3,-,-,-,-,-
CCOC(=O)/C(C#N)=C(\N)C(C)C(=O)Nc1ccccn1 (stereo not drawn),-,-,-,-,.,-
CC(=O)c1ccc(N2CCN(C(=O)c3cc4c(=O)n(C)c5ccccc5c4n3C)CC2)cc1,.,-,.,.,.,.
CCCOc1ccc(NC(=O)c2c(-c3ccccc3)noc2C)cc1,.,-,-,-,-,-
Cc1cc(C)nc(N2CCN(c3nnnn3-c3ccccc3)CC2)n1,-,-,-,-,-,-
COC(=O)c1ccccc1NC1=C/C(=N\S(=O)(=O)c2cccs2)c2ccccc2C1=O,-5,.,-,-,-,-
Cc1cc(C)n(-c2nc3sc4c(c3c3nnc(SC(C)C)n23)CC(C)(C)OC4)n1,-,-,.,.,.,.
CCN(c1cccc(C(F)(F)F)c1)S(=O)(=O)c1ccc2c(c1)CCN2C(=O)C1CC1,-,69,-,-,-4.7,-
Cc1onc(-c2ccccc2)c1C(=O)Nc1nnc(COc2ccc(Cl)cc2)s1,-,80,-,-,.,-
CCCCC(CC)Cn1c2nc3ccccc3nc2c2c(=N)oc(C)nc21 (stereo not drawn),.,-,-,72,.,-
CC(=O)n1cc(C(C[N+](=O)[O-])SCCN)c2ccccc21 (stereo not drawn),-,.,-,-,-3.78,-
Nc1nc2ccc(C(=O)Nc3ccccc3)cc2s1,-,-,-,-,-,-
CC(=O)Nc1ccc(S(=O)(=O)NCC(=O)OC(C)c2ccccc2Cl)cc1 (stereo not drawn),-,.,.,.,.,.
Cc1ccc(C(=O)N(Cc2nc(-c3ccc(C)cc3)no2)C(C)C)cc1,.,-,-,-,-,-
COc1ccc2nc(N3CCC(C)CC3)c(C#N)cc2c1,-,97,-,-,-,-
C=CCn1c2ccccc2c2nnc(SCc3ccc4nonc4c3)nc21,-,-,-,-,-,-
c1ccc(-c2nnc(-c3ccccn3)nc2NC2CCCCC2)cc1,-,.,100,87,-,40
CCOC(=O)N/N=C(/C)c1ccc([N+](=O)[O-])o1,-,.,51,-,-,-
Cc1cc(C)c(NC(=O)CN(C2CCCCC2)C2CCCCC2)c(C)c1,-,.,-,53,-,32
O=C1N[C@@H](Cc2cn(S(=O)(=O)c3ccc(F)cc3)c3ccccc23)C(=O)N[C@H]1Cc1ccccc1,.,.,.,.,-,.
Cc1ccc(S(=O)(=O)Oc2ccc3c(c2)O/C(=C\c2cccnc2)C3=O)cc1,-3,.,-,-,-,-
SMILES,Pyk2 oligo antag,Ecoli tolC,E coli WT exp,PostGolgi ctrl,Cav3 T inh,PostGolgi yeast
CCc1nc(SCC(=O)N2CCC(C)CC2)c2c(=O)n(C)c(=O)n(C)c2n1,.,-,-,-,-,-
CCCn1c(CN(C)Cc2ccccc2)nc2c1c(=O)n(C)c(=O)n2C,-,-,.,.,-,.
O=S(=O)(Nc1nc2ccccc2nc1Nc1ccc2c(c1)OCCO2)c1cccs1,-,-,-,-,-3.76,-
O=C(CSc1ccc2nnc(-c3ccncc3)n2n1)N1CCc2ccccc21,.,-,.,.,.,.
CC1CCN(C(=O)c2ccc(COc3ccccc3Cl)o2)CC1,-,86.7,-,-,-,-
COC(=O)C1=C(C)N=C2SC(C)C(=O)N2C1/C=C/c1ccccc1OC (stereo not drawn),-,-,-,-,-7.38,-
O=C(CC(c1ccccc1)c1ccccc1)Nc1ccc2c(c1)OCCO2,-,.,-,-,-3.6,-
c1ccc(CN(Cc2ccco2)C(c2ccncc2)c2nnnn2C2CCCC2)cc1 (stereo not drawn),-,63.6,-,-,-,-
COc1ccccc1OCC(=O)N/N=C1/SCC(=O)N1Cc1ccccc1,-,.,-,-,-,-
CSc1cccc(NC(=O)CCCOc2ccc(Cl)cc2Cl)c1,-,.,.,.,-,.
CCCC1CCc2c(sc(N)c2C(N)=O)C1 (stereo not drawn),-,.,-,-,-,31
O=C(Nc1cccc(NC(=O)c2ccc(-c3cccc(Br)c3)o2)c1)c1ccco1,-,-,-,-,-,-
Cc1cc(C)c(S(=O)(=O)c2ccccc2)c(N(C)C)n1,-,.,-,-,-,-
Cc1ccc(Nc2nc(CSc3nnnn3-c3ccccc3)cs2)cc1,-,94,-,34,-4,-
CCOC(=O)c1cc2c(ccn2C)n1CC(=O)N1CCC(Cc2ccccc2)CC1,-,-,-,-,-,-
Cc1onc(-c2ccccc2)c1C(=O)Nc1nnc(N(C)Cc2ccccc2)s1,.,61,-,-,-,-
Cn1nnnc1SCc1c(F)cccc1F,-,-,-,-,-,-
CCCc1cc(C(=O)Cc2ccc(C(=O)OCC)o2)c(O)cc1O,-,65,-,31,-4.1,-
CCOC(=O)c1cnc(SCc2cccc(C)c2)nc1N,-,.,-,-,-4.9,-
Cc1cccc(NC(=S)NC(NC(=O)OCc2ccccc2)C(Cl)(Cl)Cl)c1 (stereo not drawn),-,.,-,-,-,-
COC(=O)CSC(C(=O)Nc1ccc(C)c(C)c1)c1ccccc1 (stereo not drawn),-,.,-,-,-,-
O=S(=O)(Nc1ccc(S(=O)(=O)N2CCCCC2)cc1)c1ccc(Br)s1,-,84,-,-,-5.4,-
O=S(=O)(NCCCN1CCN(c2ccccc2F)CC1)c1cccc2cccnc12,.,-,-,-,-,-
CCC1(c2cccc(Cl)c2)NC(=O)N(Cc2cc(C(=O)OC)c(C)o2)C1=O (stereo not drawn),-,-,-,-,-5.5,-
O=C1C2C3C=CC(CO)(O3)C2C(=O)N1c1ccccc1-c1ccccc1 (stereo not drawn),-,-,-,-,-,-
SMILES,Pyk2 oligo antag,Ecoli tolC,E coli WT exp,PostGolgi ctrl,Cav3 T inh,PostGolgi yeast
COc1cccc(C2/C(=C(\O)c3ccc4c(c3)OCCO4)C(=O)C(=O)N2CCN(C)C)c1 (stereo not drawn),-,-,-,-,-,-
COc1ccc(NS(=O)(=O)c2cccc(C(=O)OCC(=O)Nc3cc(C)on3)c2)cc1,-,.,-,42.2,-,-
CCC(C)(C)n1nnnc1C(c1cccnc1)N1CCN(c2cccc(C(F)(F)F)c2)CC1 (stereo not drawn),-,.,-,96,-5.1,86
O=C(Nc1nnc(-c2ccc3c(c2)CCCC3)o1)c1ccccc1Cl,.,98,-,-,.,88
CCOC(=O)C1=C(CSc2nc3ccccc3s2)NC(=O)NC1c1cc(C)ccc1C (stereo not drawn),-,.,-,37,-,-
O=[N+]([O-])c1ccc(Cl)cc1Sc1cccc2cccnc12,-,.,.,.,-,.
CCn1c(Sc2ccc(N)cc2Cl)nc2ccccc21,-,-,-,46,-,-
CCc1ccc(/C=N\NC(=O)c2ccc(Br)o2)s1,-,.,.,.,.,.
CCOC(=O)c1ccc(NC(=O)CSc2nc(SC)ns2)cc1,-,100.0,-,-,.,-
